Assay results collected from several papers.
Compare with care: the assays were run in different laboratories.
Target: G protein-coupled receptor kinase 4 (GRK4, Homo sapiens, UniProt P32298)

Structure (SMILES)	effect on	mode	technique	concentration	quantity	value
CCCCC(=O)Nc1ccc(-c2ccc3ncn(CCC)c(=O)c3c2)cn1	binding	–	competition with immobilised ligand	0.5 µM	remaining binding	93%
C1=C/COCc2cc(ccc2OCCN2CCCC2)Nc2nccc(n2)-c2cccc(c2)COC/1	binding	–	–	0.1 µM	remaining binding	13%
C=CC(=O)N1CCC[C@@H](n2nc(-c3ccc(Oc4ccccc4)cc3)c3c(N)ncnc32)C1	enzyme activity	inhibitor	–	1 µM	inhibition	3%
Cc1ccc(NC(=O)c2ccnc(C(F)(F)F)c2)cc1-c1cc(OCCO)nc(N2CCOCC2)c1	binding	–	–	1 µM	remaining binding	99%
CNS(=O)(=O)c1ccc(Nc2ncc(C(F)(F)F)c(N3CCC[C@](C)(O)C3)n2)c(C)c1	binding	–	competition with immobilised ligand	1 µM	remaining binding	100%
CN1CCN(C(=O)c2ccc(NC(=O)Nc3ccc(N(C)c4ccnc(Nc5ccc(CS(C)(=O)=O)cc5)n4)cc3)cc2)CC1	binding	–	–	1 µM	remaining binding	4.5%
C=CC(=O)N1CCC([C@@H]2CCNc3c(C(N)=O)c(-c4ccc(Oc5ccccc5)cc4)nn32)CC1	enzyme activity	inhibitor	–	1 µM	inhibition	8%
C[C@]1(O)CCCN(c2nc(Nc3ccc(S(=O)(=O)N[C@H]4CC[C@H](CN5CCN(c6ccc(C7CCC(=O)NC7=O)cc6F)CC5)CC4)cc3F)ncc2C(F)(F)F)C1 (stereo partly drawn)	binding	–	competition with immobilised ligand	1 µM	remaining binding	87%
CC(C)S(=O)(=O)c1ccc2nccc(Nc3ccc4sc(C5CCCC5)nc4c3)c2c1	enzyme activity	inhibitor	–	1 µM	activity vs control	112%
